Publication PMC3483449 (FEBS letters, 2012)

B1: HCVCP-long peptide (aa. 2-27) (peptide)
peptide: STLPKPQRKTKRNTIRRPQDVKFPGG

Assays:
mouse AA3 [1] = biological target: T1, mouse AA3 (Mus musculus, UniProt Q91XE4); experiment: Inhibition of Co2+-dependent endopeptidase activity of AA3; assay type: biochemical; conditions: 1 mg/ml Pefabloc SC
T1 sequence (Q91XE4 1-318): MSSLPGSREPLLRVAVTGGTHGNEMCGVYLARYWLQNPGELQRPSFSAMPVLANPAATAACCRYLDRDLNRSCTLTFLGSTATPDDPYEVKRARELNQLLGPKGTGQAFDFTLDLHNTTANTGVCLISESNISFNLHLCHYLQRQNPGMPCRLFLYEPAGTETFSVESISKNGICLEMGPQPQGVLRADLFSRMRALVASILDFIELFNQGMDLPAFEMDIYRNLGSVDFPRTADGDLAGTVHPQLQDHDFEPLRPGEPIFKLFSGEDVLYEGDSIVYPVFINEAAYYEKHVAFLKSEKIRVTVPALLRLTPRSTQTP
Outline: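 Cleavage reaction with N-terminally Strep(II)-tagged mouse AA3 (E. coli-expressed, Streptactin-purified): 3 µM enzyme plus 1 mM peptide or 0.1 mM His-tagged HCV core protein (aa 1–177) in 50 mM Tris-HCl pH 7.5 with 1 mM CoCl2, incubated 18 h at 37°C. Products were diluted to 50 µM peptide, then analysed by reverse-phase HPLC with UV and on-line ionspray triple-quadrupole MS. Cleavage sites were assigned from masses.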

mouse AA3 [2] = biological target: T1, mouse AA3; experiment: Peptide cleavage catalyzed by AA3; assay type: biochemical; conditions: 3 μM AA3, 1 mM peptide or 0.1 mM HCVCP, 50 mM Tris-HCl pH 7.5, 1 mM CoCl2, 18 h, 37°C; LC-MS
Outline: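 Recombinant mouse AA3 (N-terminal Strep(II) tag, expressed in E. coli, Streptactin-purified) was incubated with N-acetylated or free peptides, or with His-tagged HCV core aa 1–177 (genotype 1). Aliquots were diluted in water to 50 μM peptide, then run by reverse-phase HPLC (0.1% formic acid, 0–100% acetonitrile over 60 min) with UV and triple-quadrupole ESI-MS detection (m/z 300–2000). Cleavage sites were assigned from fragment masses.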

mouse aminoacylase 3 = biological target: T2, mouse aminoacylase 3 (mouse, UniProt Q91XE4 1-318); experiment: SPR
T2 sequence (looked up): T1 sequence (Q91XE4 1-318)

| Molecule | Hydrolysis (cleavage) by AA3 (mouse AA3 [2]) | further results |
| --- | --- | --- |
| Cl.NCCc1ccc(S(=O)(=O)F)cc1 [Pefabloc SC] | – | Inhibition of Co2+-dependent endopeptidase activity of AA3 (mouse AA3 [1]): ~ 50% |
| casein | not hydrolyzed | – |
| insulin B chain: standard protease substrate | not hydrolyzed | – |
| B1 | – | Kd (mouse aminoacylase 3): 142 ± 11 µM |
